For assay [1], the system named is Enterobacter. Nature of the assay: Antimicrobial activity against Enterobacter isolates producing extended-spectrum beta-lactamase CTX-M-2 by agar dilution method. It counts as functional. The procedure, abridged: (§1)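 Enterobacterial clinical isolates on Mueller-Hinton agar. Agar dilution with an inoculum of 10⁴ CFU per spot gave MICs of selected β-lactams. β-lactams were tested alone or with a fixed level of clavulanic acid (4 μg/ml) or tazobactam (4 μg/ml).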
(In general: Agar dilution tests growth on a series of plates holding different concentrations.)

For assay [2], the system named is Enterobacter. Kind of assay: Antimicrobial activity against Enterobacter isolates producing extended-spectrum beta-lactamase TEM-ES by agar dilution method. It counts as functional. The procedure, abridged: as §1
Assay [3] deals with Enterobacter. Nature of the assay: Antimicrobial activity against Enterobacter isolates producing extended-spectrum beta-lactamase CTX-M-14 by agar dilution method. The class given is functional. Summed up: as §1
Assay [4] has as its system Enterobacter. Nature of the assay: Antimicrobial activity against Enterobacter isolates producing extended-spectrum beta-lactamase CTX-M-9 by agar dilution method. The class given is functional. The procedure, abridged: as §1
Assay [5] deals with Enterobacter. Nature of the assay: Antimicrobial activity against Enterobacter isolates producing extended-spectrum beta-lactamase CTX-M-1 by agar dilution method. The class given is functional. Summed up: as §1
Assay [6] concerns Enterobacter. Nature of the assay: Antimicrobial activity against Enterobacter isolates producing extended-spectrum beta-lactamase CTX-M-15 by agar dilution method. The class given is functional. The procedure, abridged:
as §1

Assay [7] concerns Enterobacter. Kind of assay: Antimicrobial activity against Enterobacter isolates producing extended-spectrum beta-lactamase SHV-ES by agar dilution method. The class given is functional. Summed up: as §1
Assay [8] deals with Enterobacter. Kind of assay: Antimicrobial activity against Enterobacter isolates producing extended-spectrum beta-lactamase assessed as percent resistant isolates by disk diffusion method. For orientation: In agar diffusion tests the substance spreads into inoculated agar from a disc or well.

The term MIC denotes the smallest concentration in the dilution series that meets the test's criterion for growth inhibition. High values mean a less susceptible organism, low ones a more susceptible organism.

Each structure is given as a SMILES string. Values after ≈ are worked out from the molar mass of the structure shown.

On to `C[C@H]1[C@H](NC(=O)/C(=N\OC(C)(C)C(=O)O)c2csc(N)n2)C(=O)N1S(=O)(=O)O` [AZTREONAM], for which the MIC with Enterobacter [1] was found to be 16 µg/mL (≈ 36.7 µM); in the assay on Enterobacter [2], 2 µg/mL (≈ 4.59 µM); against Enterobacter [3], 2 µg/mL (≈ 4.59 µM); in the assay on Enterobacter [4], 2 µg/mL (≈ 4.59 µM); against Enterobacter [5], 64 µg/mL (≈ 147 µM); against Enterobacter [6], 2 µg/mL (≈ 4.59 µM). Further, the MIC against Enterobacter [7] was 2 µg/mL (≈ 4.59 µM).
Take `CC1(C)S[C@@H]2[C@H](NC(=O)[C@H](C(=O)O)c3ccsc3)C(=O)N2[C@H]1C(=O)O` [TICARCILLIN]: the MIC against Enterobacter [1], in the assay on Enterobacter [2], against Enterobacter [3], against Enterobacter [4], against Enterobacter [5] and in the assay with Enterobacter [6] was above 256 µg/mL throughout. For the same compound, the MIC in the assay on Enterobacter [7] was above 256 µg/mL.
On to `C[C@@H](O)[C@H]1C(=O)N2C(C(=O)O)=C(SCCNC=N)C[C@H]12` [IMIPENEM ANHYDROUS], for which the MIC in the assay with Enterobacter [1], in the assay on Enterobacter [2], against Enterobacter [3], against Enterobacter [4], with Enterobacter [5] and in the assay with Enterobacter [6] was 0.25 µg/mL (≈ 0.835 µM) throughout. In the assay with Enterobacter [7], this compound displayed an MIC of 0.25 µg/mL (≈ 0.835 µM).
Consider `C[C@@H](O)[C@H]1C(=O)N2C(C(=O)O)=C(S[C@@H]3CN[C@H](C(=O)Nc4cccc(C(=O)O)c4)C3)[C@H](C)[C@H]12` [ERTAPENEM], for which the MIC against Enterobacter [1] was found to be 0.06 µg/mL (≈ 0.126 µM); in the assay with Enterobacter [2] it was 0.06 µg/mL (≈ 0.126 µM); against Enterobacter [3] it was 0.003 µg/mL (≈ 0.00631 µM); in the assay on Enterobacter [4], 0.06 µg/mL (≈ 0.126 µM); in the assay on Enterobacter [5], 0.12 µg/mL (≈ 0.252 µM); in the assay with Enterobacter [6], 0.003 µg/mL (≈ 0.00631 µM). Also, the MIC in the assay with Enterobacter [7] is 0.06 µg/mL (≈ 0.126 µM).
For `O=C(O)c1cn(C2CC2)c2cc(N3CCNCC3)c(F)cc2c1=O` [CIPROFLOXACIN], in the assay with Enterobacter [8], the Activity was found to be 50%.
Take `CO/N=C(\C(=O)N[C@@H]1C(=O)N2C(C(=O)[O-])=C(C[N+]3(C)CCCC3)CS[C@H]12)c1csc(N)n1` [CEFEPIME]: the MIC against Enterobacter [1] came to 16 µg/mL (≈ 33.3 µM); in the assay with Enterobacter [2], 0.25 µg/mL (≈ 0.52 µM); with Enterobacter [3], 2 µg/mL (≈ 4.16 µM); with Enterobacter [4] it was 2 µg/mL (≈ 4.16 µM); in the assay with Enterobacter [5], 32 µg/mL (≈ 66.6 µM); with Enterobacter [6], 8 µg/mL (≈ 16.6 µM). The same compound displayed an MIC in the assay on Enterobacter [7] of 0.25 µg/mL (≈ 0.52 µM).
On to `CC(C)(O/N=C(\C(=O)N[C@@H]1C(=O)N2C(C(=O)[O-])=C(C[n+]3ccccc3)CS[C@H]12)c1csc(N)n1)C(=O)O` [CEFTAZIDIME], for which the MIC with Enterobacter [1] turned out to be 1 µg/mL (≈ 1.83 µM); in the assay with Enterobacter [2], 4 µg/mL (≈ 7.32 µM); against Enterobacter [3], 0.5 µg/mL (≈ 0.915 µM); with Enterobacter [4], 1 µg/mL (≈ 1.83 µM); in the assay with Enterobacter [5], 4 µg/mL (≈ 7.32 µM); in the assay on Enterobacter [6], 1 µg/mL (≈ 1.83 µM). The compound further came in with an MIC in the assay with Enterobacter [7] of 0.25 µg/mL (≈ 0.457 µM).
`CCN1CCN(C(=O)N[C@@H](C(=O)N[C@@H]2C(=O)N3[C@@H]2SC(C)(C)[C@@H]3C(=O)O)c2ccccc2)C(=O)C1=O` [PIPERACILLIN]: the MIC with Enterobacter [1] was 128 µg/mL (≈ 247 µM); in the assay with Enterobacter [2] it was 32 µg/mL (≈ 61.8 µM); against Enterobacter [3] it was 32 µg/mL (≈ 61.8 µM); with Enterobacter [4] it was 64 µg/mL (≈ 124 µM); in the assay with Enterobacter [5], above 256 µg/mL; against Enterobacter [6], 128 µg/mL (≈ 247 µM). The same compound yielded an MIC in the assay on Enterobacter [7] of 32 µg/mL (≈ 61.8 µM).
For the compound `O=C(N[C@H](CO)[C@H](O)c1ccc([N+](=O)[O-])cc1)C(Cl)Cl` [CHLORAMPHENICOL], in the assay on Enterobacter [8], the Activity amounted to 30%.
In the case of `CO[C@@]1(NC(=O)Cc2cccs2)C(=O)N2C(C(=O)O)=C(COC(N)=O)CS[C@@H]21` [CEFOXITIN], the MIC in the assay with Enterobacter [1] came out at 4 µg/mL (≈ 9.36 µM); against Enterobacter [2] it was 4 µg/mL (≈ 9.36 µM); in the assay on Enterobacter [3], 4 µg/mL (≈ 9.36 µM); in the assay on Enterobacter [4], 8 µg/mL (≈ 18.7 µM); against Enterobacter [5], 8 µg/mL (≈ 18.7 µM); with Enterobacter [6], 4 µg/mL (≈ 9.36 µM). For the same compound, the MIC against Enterobacter [7] was 4 µg/mL (≈ 9.36 µM).
`NCC[C@H](O)C(=O)N[C@@H]1C[C@H](N)[C@@H](O[C@H]2O[C@H](CN)[C@@H](O)[C@H](O)[C@H]2O)[C@H](O)[C@H]1O[C@H]1O[C@H](CO)[C@@H](O)[C@H](N)[C@H]1O` [AMIKACIN]: the Activity with Enterobacter [8] was found to be 2%.
In the case of `CC1(C)S[C@@H]2[C@H](NC(=O)[C@H](N)c3ccc(O)cc3)C(=O)N2[C@H]1C(=O)O` [AMOXICILLIN], the MIC in the assay with Enterobacter [1], in the assay on Enterobacter [2], in the assay with Enterobacter [3], in the assay with Enterobacter [4], against Enterobacter [5] and against Enterobacter [6] was above 256 µg/mL in each case. In the assay on Enterobacter [7], this compound showed an MIC above 256 µg/mL.
For the compound `CC(=O)OCC1=C(C(=O)O)N2C(=O)[C@@H](NC(=O)Cc3cccs3)[C@H]2SC1` [CEPHALOTHIN], the MIC with Enterobacter [1], with Enterobacter [2], in the assay on Enterobacter [3], in the assay with Enterobacter [4], with Enterobacter [5] and against Enterobacter [6] was above 256 µg/mL throughout. Further, in the assay with Enterobacter [7], the MIC was above 256 µg/mL.
In the case of `CO/N=C(\C(=O)N[C@@H]1C(=O)N2C(C(=O)O)=C(COC(C)=O)CS[C@H]12)c1csc(N)n1` [CEFOTAXIME], the MIC in the assay with Enterobacter [1] is 128 µg/mL (≈ 281 µM); with Enterobacter [2] it was 0.12 µg/mL (≈ 0.263 µM); in the assay on Enterobacter [3] it was 32 µg/mL (≈ 70.3 µM); against Enterobacter [4], 32 µg/mL (≈ 70.3 µM); against Enterobacter [5], above 256 µg/mL; in the assay with Enterobacter [6] it was 128 µg/mL (≈ 281 µM). In addition, in the assay on Enterobacter [7], the MIC worked out at 2 µg/mL (≈ 4.39 µM).

The values above are taken from ChEMBL document CHEMBL1155137, “Extended-spectrum beta-lactamases of the CTX-M type now in Switzerland” (2007).
